Data taken from ChEMBL document CHEMBL1649081, “Arylpiperazines for management of benign prostatic hyperplasia: design, synthesis, quantitative structure-activity relationships, and pharmacokinetic studies” (J Med Chem, 2011).
Several values for one entry are separate records, joined by “and”; a condition that tells them apart may be missing. Equal values may be shown once. Activity calls are given as the source filed them. The rule behind the calls is not given here.

Assays:
[1] = (§1) […] in Sprague-Dawley rat model […] assessed as reduction in prostate weight at 10 mg/k, po administered daily for 21 days measured after 24 hrs post last dose; assay type: functional
How it was run: (§2)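 Adult mature Sprague-Dawley rats (n = 5) received an oral 10.0 mg/kg dose as a water/gum acacia suspension daily for 21 days. Controls received vehicle, and a reference antiandrogen served as positive control. At autopsy 24 h after the last dose, prostates were dissected and weighed.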

[2] = tested on: Cancer cell lines; assay: as §1; assay type: functional; how it was run: as §2
[3] = tested on: Hypothalamus; assay: AUC (0 to t) in Sprague-Dawley rat hypothalamus at 10 mg/kg, po administered as single dose; assay type: ADME, organism-based; design: dose 10 mg/kg, route oral; conditions: in vivo
How it was run: (§3)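 Male Sprague-Dawley rats were fasted overnight (12-16 h) and given a single oral 10 mg/kg dose, n = 3 per time point. Animals were killed at intervals up to 24 h and serum, prostate and hypothalamus collected; hypothalamus was pooled from three rats. Analysis was by HPLC (0.01 M sodium acetate pH 6.0/acetonitrile 30:70; LLOQ 10 ng/mL), with noncompartmental parameters.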

[4] = Cmax in Sprague-Dawley rat serum at 10 mg/kg, po administered as single dose after 2 hrs; assay type: ADME, organism-based; design: dose 10 mg/kg, route oral; how it was run: as §3
[5] = tested on: Serum; assay: Clearance in Sprague-Dawley rat serum at 10 mg/kg, po administered as single dose; assay type: ADME, organism-based; design: dose 10 mg/kg, route oral; conditions: in vivo; how it was run: as §3
[6] = tested on: LNCaP; assay: Anticancer activity against human LNCAP cells assessed as change in PSA gene expression at 10 umol after 48 hrs by RT-PCR analysis; assay type: functional
How it was run: (§4)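 LNCaP cells (androgen-dependent human prostate cancer) were grown in RPMI-1640 with 10% FCS, 100 units/mL penicillin G and 100 μg/mL streptomycin on gelatin-coated plates. They were treated at 10 μmol for 48 h, with flutamide as positive control. PSA is reported as fold change relative to untreated control.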

[7] = tested on: Serum; assay: AUC (0 to t) in Sprague-Dawley rat serum at 10 mg/kg, po administered as single dose; assay type: ADME, organism-based; design: dose 10 mg/kg, route oral; conditions: in vivo; how it was run: as §3
[8] = Cmax in Sprague-Dawley rat serum at 10 mg/kg, po administered as single dose after 1 hr; assay type: ADME, organism-based; design: dose 10 mg/kg, route oral; how it was run: as §3
[9] = Ratio of drug level in hypothalamus to prostate in Sprague-Dawley rat at 10 mg/kg, po administered as single dos; assay type: ADME, organism-based; design: dose 10 mg/kg, route oral; conditions: in vivo; how it was run: as §3
[10] = Tmax in Sprague-Dawley rat serum at 10 mg/kg, po administered as single dose after 2 hrs; assay type: ADME, organism-based; design: dose 10 mg/kg, route oral; how it was run: as §3
[11] = Cmax in Sprague-Dawley rat prostate gland at 10 mg/kg, po administered as single dose after 2 hrs; assay type: ADME, organism-based; design: dose 10 mg/kg, route oral; how it was run: as §3
[12] = biological target: Estrogen receptor beta (Homo sapiens) (UniProt Q92731); assay: Induction of ERbeta in human prostate cells at 10 umol relative to control; assay type: cell-based
Estrogen receptor beta (Homo sapiens), sequence (Q92731 whole entry): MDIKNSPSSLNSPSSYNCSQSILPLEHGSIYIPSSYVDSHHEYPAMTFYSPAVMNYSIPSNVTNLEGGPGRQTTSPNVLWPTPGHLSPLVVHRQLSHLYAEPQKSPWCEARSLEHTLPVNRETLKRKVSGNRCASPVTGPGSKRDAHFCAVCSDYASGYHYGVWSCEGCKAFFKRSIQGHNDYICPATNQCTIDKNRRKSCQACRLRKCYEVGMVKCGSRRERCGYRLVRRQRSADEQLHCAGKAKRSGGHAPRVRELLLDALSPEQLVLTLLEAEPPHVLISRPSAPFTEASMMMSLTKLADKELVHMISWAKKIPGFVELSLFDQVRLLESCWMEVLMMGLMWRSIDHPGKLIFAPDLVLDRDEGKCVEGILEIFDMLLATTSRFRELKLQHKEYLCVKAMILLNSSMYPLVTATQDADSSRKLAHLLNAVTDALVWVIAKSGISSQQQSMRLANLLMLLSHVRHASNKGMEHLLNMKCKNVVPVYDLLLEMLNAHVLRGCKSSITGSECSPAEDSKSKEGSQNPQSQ
How it was run: (§5)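 ER-α and ER-β mRNA were measured by real-time PCR in two cell types: primary BPH-derived human stromal cells (passages 4-6; DMEM/Ham's F-12, 10% FCS) and LNCaP cells (RPMI-1640, 10% FCS, gelatin-coated). Cells at 80% confluence were treated with 10.0 μmol for 24 h, then total RNA was extracted. Results are fold change versus control, mean ± SE of three values.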

[13] = biological target: T1, Estrogen receptor (Homo sapiens) (UniProt P03372); assay: Induction of ERalpha in human LNCAP cells at 10 umol relative to control; assay type: cell-based
T1 sequence (whole entry): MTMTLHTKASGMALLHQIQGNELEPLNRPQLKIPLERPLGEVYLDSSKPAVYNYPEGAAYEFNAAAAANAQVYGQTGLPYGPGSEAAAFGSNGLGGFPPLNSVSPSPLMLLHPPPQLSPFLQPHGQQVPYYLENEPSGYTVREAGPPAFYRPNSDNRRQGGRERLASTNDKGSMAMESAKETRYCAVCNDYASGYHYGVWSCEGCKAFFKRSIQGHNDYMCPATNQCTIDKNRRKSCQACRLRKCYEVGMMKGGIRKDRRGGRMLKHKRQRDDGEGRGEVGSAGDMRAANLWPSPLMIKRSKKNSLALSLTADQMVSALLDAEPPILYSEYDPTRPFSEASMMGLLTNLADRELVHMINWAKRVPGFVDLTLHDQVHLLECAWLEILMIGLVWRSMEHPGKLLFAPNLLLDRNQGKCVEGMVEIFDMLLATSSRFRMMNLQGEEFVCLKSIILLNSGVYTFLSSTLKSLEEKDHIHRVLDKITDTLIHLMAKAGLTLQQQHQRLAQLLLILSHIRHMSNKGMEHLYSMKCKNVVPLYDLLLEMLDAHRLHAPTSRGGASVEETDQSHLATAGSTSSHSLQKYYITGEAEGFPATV
How it was run: (§6)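 LNCaP cells were grown in RPMI-1640 with 10% FCS, penicillin and streptomycin on gelatin-coated plates to 80% confluence, then treated at 10.0 μmol for 24 h, with flutamide as comparator. Total RNA was extracted with Trireagent, and ER-α/ER-β mRNA was measured by real-time PCR. Results are fold change versus control, mean ± SE of three values.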

[14] = Mean residence time in Sprague-Dawley rat hypothalamus at 10 mg/kg, po administered as single dose; assay type: ADME, organism-based; design: dose 10 mg/kg, route oral; how it was run: as §3
[15] = biological target: T1, Estrogen receptor (Homo sapiens); assay: Induction of ERalpha in human prostate cells at 10 umol relative to control; assay type: cell-based; how it was run: as §5
[16] = Cmax in Sprague-Dawley rat hypothalamus at 10 mg/kg, po administered as single dose after 1 hr; assay type: ADME, organism-based; design: dose 10 mg/kg, route oral; how it was run: as §3
[17] = Tmax in Sprague-Dawley rat hypothalamus at 10 mg/kg, po administered as single dose after 1 hr; assay type: ADME, organism-based; design: dose 10 mg/kg, route oral; how it was run: as §3
[18] = Tmax in Sprague-Dawley rat prostate gland at 10 mg/kg, po administered as single dose after 2 hrs; assay type: ADME, organism-based; design: dose 10 mg/kg, route oral; how it was run: as §3
[19] = Tmax in Sprague-Dawley rat serum at 10 mg/kg, po administered as single dose after 1 hr; assay type: ADME, organism-based; design: dose 10 mg/kg, route oral; how it was run: as §3
[20] = Mean residence time in Sprague-Dawley rat serum at 10 mg/kg, po administered as single dose; assay type: ADME, organism-based; design: dose 10 mg/kg, route oral; how it was run: as §3
[21] = Tmax in Sprague-Dawley rat prostate gland at 10 mg/kg, po administered as single dose after 1 hr; assay type: ADME, organism-based; design: dose 10 mg/kg, route oral; how it was run: as §3
[22] = biological target: Estrogen receptor beta (Homo sapiens) (UniProt Q92731); assay: Induction of ERbeta in human LNCAP cells at 10 umol relative to control; assay type: cell-based; how it was run: as §6
[23] = Cmax in Sprague-Dawley rat prostate gland at 10 mg/kg, po administered as single dose after 1 hr; assay type: ADME, organism-based; design: dose 10 mg/kg, route oral; how it was run: as §3
[24] = Tmax in Sprague-Dawley rat hypothalamus at 10 mg/kg, po administered as single dose after 2 hrs; assay type: ADME, organism-based; design: dose 10 mg/kg, route oral; how it was run: as §3
[25] = Cmax in Sprague-Dawley rat hypothalamus at 10 mg/kg, po administered as single dose after 2 hrs; assay type: ADME, organism-based; design: dose 10 mg/kg, route oral; how it was run: as §3
[26] = Ratio of drug level in serum to prostate in Sprague-Dawley rat at 10 mg/kg, po administered as single dos; assay type: ADME, organism-based, Prostate gland; design: dose 10 mg/kg, route oral; conditions: in vivo; how it was run: as §3
[27] = AUC (0 to t) in Sprague-Dawley rat prostate gland at 10 mg/kg, po administered as single dose; assay type: ADME, organism-based; design: dose 10 mg/kg, route oral; conditions: in vivo; how it was run: as §3
[28] = Mean residence time in Sprague-Dawley rat prostate gland at 10 mg/kg, po administered as single dose; assay type: ADME, organism-based; design: dose 10 mg/kg, route oral; how it was run: as §3
[29] = tested on: LNCaP; assay: Anticancer activity against human LNCAP cells assessed as change in PSA gene expression at 10 umol after 48 hrs by RT-PCR analysis relative to control; assay type: functional; how it was run: as §4

Structure (SMILES): O=C(c1ccccc1[N+](=O)[O-])N1CCN(c2ccccn2)CC1
- inhibition (INH) [1]: 15%

Structure (SMILES): O=[N+]([O-])c1ccccc1N1CCN(c2cccc(Cl)c2)CC1
- Activity [2]: inactive

Structure (SMILES): O=[N+]([O-])c1cc(C(F)(F)F)ccc1N1CCN(c2ncccn2)CC1
- inhibition (INH) [1]: 15% and 24%

Structure (SMILES): O=[N+]([O-])c1ccc(CN2CCN(c3ncccn3)CC2)cc1
- inhibition (INH) [1]: 15% and 24%

Structure (SMILES): O=[N+]([O-])c1ccc(N2CCN(c3cccc(Cl)c3)CC2)c(C(F)(F)F)c1
- inhibition (INH) [1]: 15% and 24%

Structure (SMILES): O=[N+]([O-])c1ccc(N2CCN(c3cccc(C(F)(F)F)c3)CC2)c(C(F)(F)F)c1
- AUC [3]: 2000 ng·h/g
- Cmax [4]: 139 ng/mL
- CL [5]: 0.17 mL/min/kg
- inhibition (INH) [6]: 90%
- AUC [7]: 712 ng·h/mL
- Cmax [8]: 106 ng/mL
- Ratio [9]: 0.35
- Tmax [10]: 2 h
- Cmax [11]: 365 ng/g
- fold change (FC) [12]: 6
- fold change (FC) [13]: 11
- MRT [14]: 11.6 h
- fold change (FC) [15]: 3
- Cmax [16]: 99.5 ng/g
- Tmax [17]: 1 h
- Tmax [18]: 6 h
- Tmax [19]: 0.5 h
- MRT [20]: 6.97 h
- inhibition (INH) [1]: 15% and 24%
- Tmax [21]: 1.5 h
- fold change (FC) [22]: 16
- Cmax [23]: 442 ng/g
- Tmax [24]: 2 h
- Cmax [25]: 124 ng/g
- Ratio [26]: 0.13
- AUC [27]: 5650 ng·h/g
- MRT [28]: 11 h
- fold change (FC) [29]: 0.106

Structure (SMILES): O=C(c1ccccc1)N1CCN(c2ccccn2)CC1
- inhibition (INH) [1]: 10%

Structure (SMILES): O=[N+]([O-])c1ccc(N2CCN(c3ccccn3)CC2)cc1
- inhibition (INH) [1]: 15% and 24%

Structure (SMILES): O=C(c1ccc(C(F)(F)F)cc1)N1CCN(c2cccc(Cl)c2)CC1
- inhibition (INH) [1]: 10%

Structure (SMILES): O=[N+]([O-])c1cc(C(F)(F)F)ccc1N1CCN(c2cccc(C(F)(F)F)c2)CC1
- inhibition (INH) [1]: 15% and 24%

Structure (SMILES): O=[N+]([O-])c1ccc(N2CCN(c3ccc(F)cc3)CC2)c(C(F)(F)F)c1
- inhibition (INH) [1]: 15% and 24%

Structure (SMILES): O=[N+]([O-])c1ccc(CN2CCN(c3cccc(C(F)(F)F)c3)CC2)cc1
- inhibition (INH) [1]: 15%

Structure (SMILES): O=[N+]([O-])c1cc(C(F)(F)F)ccc1N1CCN(c2ccccn2)CC1
- inhibition (INH) [1]: 15%

Structure (SMILES): O=[N+]([O-])c1ccc(CN2CCN(c3ccccn3)CC2)cc1
- inhibition (INH) [1]: 15%

Structure (SMILES): O=C(c1ccccc1[N+](=O)[O-])N1CCN(c2cccc(C(F)(F)F)c2)CC1
- inhibition (INH) [1]: 15%

Structure (SMILES): O=[N+]([O-])c1ccc(N2CCN(c3ccccn3)CC2)c(C(F)(F)F)c1
- inhibition (INH) [1]: 15% and 24%

Structure (SMILES): O=C(c1ccc(C(F)(F)F)cc1)N1CCN(c2ccccn2)CC1
- inhibition (INH) [1]: 15%

Structure (SMILES): O=C(c1ccc(C(F)(F)F)cc1)N1CCN(c2cccc(C(F)(F)F)c2)CC1
- inhibition (INH) [1]: 15%

Structure (SMILES): O=[N+]([O-])c1ccc(CN2CCN(c3cccc(Cl)c3)CC2)cc1
- inhibition (INH) [1]: 15%

Structure (SMILES): O=[N+]([O-])c1ccccc1N1CCN(c2ccccn2)CC1
- inhibition (INH) [1]: 15%

Structure (SMILES): O=[N+]([O-])c1cc(C(F)(F)F)ccc1N1CCN(c2ccc(F)cc2)CC1
- inhibition (INH) [1]: 15%

Structure (SMILES): CC(C)C(=O)Nc1ccc([N+](=O)[O-])c(C(F)(F)F)c1 [FLUTAMIDE]
- inhibition (INH) [6]: 99%
- fold change (FC) [13]: 11
- fold change (FC) [22]: 14
- fold change (FC) [29]: 0.01

Structure (SMILES): O=[N+]([O-])c1ccccc1N1CCN(c2cccc(C(F)(F)F)c2)CC1
- Activity [2]: inactive

Structure (SMILES): O=[N+]([O-])c1ccc(N2CCN(c3ncccn3)CC2)c(C(F)(F)F)c1
- inhibition (INH) [1]: 15% and 24%

Structure (SMILES): O=C(c1ccccc1)N1CCN(c2ncccn2)CC1
- inhibition (INH) [1]: 10%

Structure (SMILES): O=C(c1ccccc1)N1CCN(c2cccc(Cl)c2)CC1
- inhibition (INH) [1]: 10%

Structure (SMILES): O=[N+]([O-])c1cc(C(F)(F)F)ccc1N1CCN(c2cccc(Cl)c2)CC1
- inhibition (INH) [1]: 15%

Structure (SMILES): O=C(c1ccccc1)N1CCN(c2cccc(C(F)(F)F)c2)CC1
- inhibition (INH) [1]: 15%
